From paper PMC5189718 (Journal of the American Chemical Society, 2016)
Where “and” joins values, the source holds several entries; their conditions need not be identical. Identical values can stand only once.

What was measured:
hKOR [1] = target: T1, hKOR (Homo sapiens, UniProt P41145); assay: G protein BRET functional assay at hKOR; assay type: cell-based; conditions: for IC50: read-out: IC50 ± SEM (antagonist activity), inhibition of a reference agonist (U-50,488); for agonist activity: concentrations up to 100 µM
T1 sequence (P41145 whole entry, the tested form may be a part): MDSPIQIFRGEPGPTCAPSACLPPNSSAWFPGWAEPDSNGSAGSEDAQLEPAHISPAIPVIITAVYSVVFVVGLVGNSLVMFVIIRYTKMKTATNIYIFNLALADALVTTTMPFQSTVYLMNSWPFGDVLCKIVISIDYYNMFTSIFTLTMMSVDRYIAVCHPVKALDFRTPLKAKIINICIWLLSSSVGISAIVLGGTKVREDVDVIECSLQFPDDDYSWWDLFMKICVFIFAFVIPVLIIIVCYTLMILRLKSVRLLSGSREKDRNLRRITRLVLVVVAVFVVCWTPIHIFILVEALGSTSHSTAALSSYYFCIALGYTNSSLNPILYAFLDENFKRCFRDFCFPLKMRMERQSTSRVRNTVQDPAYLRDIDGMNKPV
Summary of the method: (§1)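 HEK cells expressing the human receptor, co-transfected with Gα fused to an RLuc8 donor and Gγ fused to an mVenus acceptor. Receptor activation separates the G protein subunits, so the BRET signal falls. Agonist mode gives EC50 and Emax. Antagonist mode gives IC50 for inhibition of a reference agonist, and pA2 from Schild analysis. Values are mean ± SEM, n ≥ 3.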

[2] = target: human mu-opioid receptor (hMOR) (Homo sapiens, UniProt P35372); assay: G protein BRET functional assay at hMOR; assay type: cell-based; conditions: for maximal efficacy (Emax) relative to DAMGO: G protein BRET, agonist mode; for EC50: read-out: EC50 ± SEM (agonist activity), G protein BRET, HEK cells, mean ± SEM, n ≥ 3
Chain of human mu-opioid receptor (hMOR) (P35372 whole entry): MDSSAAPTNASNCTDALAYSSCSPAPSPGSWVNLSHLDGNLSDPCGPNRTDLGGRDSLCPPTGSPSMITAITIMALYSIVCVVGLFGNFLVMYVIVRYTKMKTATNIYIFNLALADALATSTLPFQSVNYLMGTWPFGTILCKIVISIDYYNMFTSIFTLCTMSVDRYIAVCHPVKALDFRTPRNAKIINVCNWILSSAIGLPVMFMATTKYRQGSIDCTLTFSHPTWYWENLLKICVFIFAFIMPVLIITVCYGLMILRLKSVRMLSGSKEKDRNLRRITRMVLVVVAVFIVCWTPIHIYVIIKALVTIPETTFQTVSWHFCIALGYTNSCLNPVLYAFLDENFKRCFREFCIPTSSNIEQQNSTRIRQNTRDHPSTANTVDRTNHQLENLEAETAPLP

hDOR [3] = target: T2, hDOR (Homo sapiens, UniProt P41143); assay: G protein BRET functional assay at hDOR; assay type: cell-based; conditions: for IC50: read-out: IC50 ± SEM (antagonist activity), inhibition of a reference agonist; for agonist activity: concentrations up to 100 µM
T2 sequence (P41143 whole entry): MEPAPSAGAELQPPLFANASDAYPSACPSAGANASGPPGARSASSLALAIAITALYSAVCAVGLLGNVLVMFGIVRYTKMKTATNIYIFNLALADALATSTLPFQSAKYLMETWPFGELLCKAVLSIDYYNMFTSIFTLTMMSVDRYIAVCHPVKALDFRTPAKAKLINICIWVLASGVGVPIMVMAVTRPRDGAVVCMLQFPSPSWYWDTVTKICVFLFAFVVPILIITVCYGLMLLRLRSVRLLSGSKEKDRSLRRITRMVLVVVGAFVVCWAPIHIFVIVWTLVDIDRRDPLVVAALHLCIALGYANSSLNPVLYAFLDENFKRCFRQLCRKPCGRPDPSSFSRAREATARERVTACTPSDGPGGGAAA
Summary of the method: as §1

hDOR [4] = target: T2, hDOR; assay: Radioligand binding at hDOR; conditions: read-out: Ki ± SEM, n ≥ 3
mouse MOR (mMOR) = mouse MOR (mMOR) (Mus musculus, UniProt P42866); assay: G protein BRET functional assay at mouse MOR; assay type: cell-based
Chain of mouse MOR (mMOR) (P42866 whole entry): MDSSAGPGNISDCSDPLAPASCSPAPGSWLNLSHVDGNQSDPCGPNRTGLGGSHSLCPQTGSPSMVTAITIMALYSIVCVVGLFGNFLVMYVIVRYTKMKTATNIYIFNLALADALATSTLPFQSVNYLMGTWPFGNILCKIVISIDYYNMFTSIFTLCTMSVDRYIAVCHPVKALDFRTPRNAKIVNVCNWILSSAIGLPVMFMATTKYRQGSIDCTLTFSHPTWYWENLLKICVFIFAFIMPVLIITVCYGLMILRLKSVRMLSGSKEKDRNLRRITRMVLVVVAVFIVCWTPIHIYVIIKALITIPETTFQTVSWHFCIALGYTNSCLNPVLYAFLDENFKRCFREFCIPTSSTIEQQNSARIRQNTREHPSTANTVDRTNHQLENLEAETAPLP

hMOR [5] = target: T3, hMOR (Homo sapiens, UniProt P35372); assay: β-arrestin recruitment BRET assay at hMOR; assay type: cell-based; conditions: β-arrestin-2 BRET, in the presence of GRK2
T3 sequence (P35372 whole entry): as the sequence (P35372 whole entry) above

hMOR [6] = target: T3, hMOR; assay: Radioligand binding at hMOR; conditions: read-out: Ki ± SEM, n ≥ 3
rodent opioid receptors = assay: G protein BRET functional assays using rodent opioid receptors; assay type: cell-based; conditions: rodent receptors (mouse or rat)
hKOR [7] = target: T1, hKOR; assay: Radioligand binding at hKOR; conditions: read-out: Ki ± SEM, n ≥ 3

Compound	IC50 (hKOR [1]) [µM]	IC50 (hDOR [3]) [µM]	Ki (hDOR [4]) [µM]	agonist activity (hKOR [1])	agonist activity (hDOR [3])	agonist or antagonist activity at rodent opioid receptors (rodent opioid receptors)	other results
CCC1CN2CCc3c([nH]c4cccc(OC)c34)C2CC1C(=COC)C(=O)OC (single isomer, unassigned; (+)) [(+)-mitragynine]							Emax (hKOR [1]; G protein BRET, agonist mode): 31%
CC[C@@H]1CN2CCc3c([nH]c4cccc(O)c34)[C@@H]2C[C@@H]1/C(=C\OC)C(=O)OC [Compound 1]							maximal efficacy (Emax) relative to DAMGO [2]: 29%; EC50 [2]: 0.681 ± 0.379 µM
CO/C=C(/C(=O)OC)[C@@H]1CCN2CCc3c([nH]c4cccc(OC)c34)[C@@H]2C1 [Compound 3, desethylmitragynine]							maximal efficacy (Emax) relative to DAMGO [2]: 59%; EC50 [2]: 12 ± 7.6 µM
CC[C@@H]1CN2CC[C@@]3(O)C(=Nc4cccc(OC)c43)[C@@H]2C[C@@H]1/C(=C\OC)C(=O)OC [Compound 7-OH, 7-hydroxymitragynine]	7.9	> 10	0.219 ± 0.041				pA2 (Schild analysis) (hKOR [1]; competitive antagonism): 490 ± 131 nM; pA2 determined from Schild analysis (hKOR [1]; competitive antagonism): 0.49 µM; agonist activity at mMOR (mouse MOR (mMOR)): retains its agonist activity; β-arrestin recruitment (hMOR [5]): no measurable β-arrestin binding
C=C[C@H]1CN2CCc3c([nH]c4cccc(OC)c34)[C@@H]2C[C@@H]1/C(=C\OC)C(=O)OC [paynantheine]			> 10	no measurable agonist activity	no measurable agonist activity	no notable agonist or antagonist activity	agonist activity ([2]; concentrations up to 100 µM): no measurable agonist activity; IC50 ([2]; read-out: IC50 ± SEM (antagonist activity), inhibition of a reference agonist, n ≥ 3): 2.2 µM; Ki (hMOR [6]): 0.41 ± 0.152 µM
CC[C@@H]1CN2CCc3c([nH]c4cccc(OC)c34)[C@H]2C[C@@H]1/C(=C\OC)C(=O)OC [speciociliatine]	> 10	> 10	> 10	no measurable agonist activity	no measurable agonist activity	no notable agonist or antagonist activity	
CC[C@H]1CN2CCc3c([nH]c4cccc(OC)c34)[C@@H]2C[C@@H]1/C(=C\OC)C(=O)OC [speciogynine]	> 10	> 10	> 10	no measurable agonist activity	no measurable agonist activity	no notable agonist or antagonist activity	
mitragynine	8.5	> 10	> 10			no agonist activity	pA2 determined from Schild analysis (hKOR [1]; competitive antagonism): 1.4 ± 0.40 µM and 1.4 µM; antagonist activity at hDOR (hDOR [3]): very low potency; Ki (hKOR [7]): 0.772 ± 0.207 µM
